Activity calls are given as the source filed them. The calls are words filed in the database; no cut-off is given here.
Assays:
[1] = system: Triticum aestivum; assay: Inhibition of stem growth of Triticum aestivum at 100 mg/L; assay type: functional
Summary of the method: (§1)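 Seeds of each species were grown in Petri dishes with 10 seeds per dish, at 28 °C, 70–80% RH, 16:8 h light:dark photoperiod and 3000 lx light for 5 days. Root and stem lengths were measured for the 10 seeds and averaged. Each test and its controls were run in three replicates, and the data were given probit analysis.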

[2] = system: Triticum aestivum; assay: Inhibition of root growth of Triticum aestivum at 100 mg/L; assay type: functional; summary of the method: as §1
[3] = system: Echinochloa crus-galli; assay: Inhibition of stem growth of Echinochloa crus-galli at 100 mg/L; assay type: functional; summary of the method: as §1
[4] = system: Echinochloa crus-galli; assay: Inhibition of root growth of Echinochloa crus-galli at 100 mg/L; assay type: functional; summary of the method: as §1
[5] = system: Sorghum bicolor; assay: Inhibition of stem growth of Sorghum bicolor at 100 mg/L; assay type: functional; summary of the method: as §1
[6] = system: Sorghum bicolor; assay: Inhibition of root growth of Sorghum bicolor at 100 mg/L; assay type: functional; summary of the method: as §1
[7] = system: Brassica rapa subsp. oleifera; assay: Inhibition of stem growth of Brassica campestris at 100 mg/L; assay type: functional; summary of the method: as §1
[8] = system: Brassica rapa subsp. oleifera; assay: Inhibition of root growth of Brassica campestris at 100 mg/L; assay type: functional; summary of the method: as §1
[9] = system: Radish; assay: Inhibition of stem growth of Raphanus sativus at 100 mg/L; assay type: functional; summary of the method: as §1
[10] = system: Radish; assay: Inhibition of root growth of Raphanus sativus at 100 mg/L; assay type: functional; summary of the method: as §1
[11] = system: Cucumis sativus; assay: Inhibition of stem growth of Cucumis sativus at 100 mg/L; assay type: functional; summary of the method: as §1
[12] = system: Cucumis sativus; assay: Inhibition of root growth of Cucumis sativus at 100 mg/L; assay type: functional; summary of the method: as §1
[13] = system: Aphis; assay: Insecticidal activity against Aphis medicagini at 250 mg/L; assay type: functional
Summary of the method: (§2)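 Groups of 10 of each species were placed in glass Petri dishes and sprayed with test solution using a Potter sprayer. After air-drying, they were held under normal rearing conditions. Mortality at 72 h was taken from the number and size of live larvae relative to untreated controls.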

[14] = system: Triticum aestivum; assay: Herbicidal activity against Triticum aestivum at 450 g ai/ha in greenhouse in vivo test; assay type: functional, organism-based
[15] = system: Echinochloa crus-galli; assay: Herbicidal activity against Echinochloa crus-galli at 450 g ai/ha in greenhouse in vivo test; assay type: functional, organism-based
[16] = system: Sorghum bicolor; assay: Herbicidal activity against Sorghum bicolor at 450 g ai/ha in greenhouse in vivo test; assay type: functional, organism-based
[17] = system: Brassica rapa subsp. oleifera; assay: Herbicidal activity against Brassica campestris at 450 g ai/ha in greenhouse in vivo test; assay type: functional, organism-based
[18] = system: Radish; assay: Herbicidal activity against Raphanus sativus at 450 g ai/ha in greenhouse in vivo test; assay type: functional, organism-based
[19] = system: Cucumis sativus; assay: Herbicidal activity against Cucumis sativus at 450 g ai/ha in greenhouse in vivo test; assay type: functional, organism-based
[20] = system: Tetranychus cinnabarinus; assay: Insecticidal activity against Tetranychus cinnabarinus at 250 mg/L; assay type: functional; summary of the method: as §2

SMILES | inhibition at 100 µg/mL [1] | inhibition at 100 µg/mL [2] | inhibition at 100 µg/mL [3] | inhibition at 100 µg/mL [4] | inhibition at 100 µg/mL [5] | inhibition at 100 µg/mL [6] | inhibition at 100 µg/mL [7] | inhibition at 100 µg/mL [8] | inhibition at 100 µg/mL [9] | inhibition at 100 µg/mL [10] | inhibition at 100 µg/mL [11] | inhibition at 100 µg/mL [12] | Activity [13] | Activity [14] | Activity [15] | Activity [16] | Activity [17] | Activity [18] | Activity [19] | Activity [20]
O=c1n(Cc2ccccc2F)nnn1-c1ccc(Cl)cc1 | 0% | 0% | 0% | 0% | 0% | 0% | 0% | 0% | 0% | 0% | 0% | 0% | 5% | inactive | inactive | inactive | inactive | inactive | inactive | 10%
COc1cccc(Cn2nnn(-c3ccc(Cl)cc3)c2=O)c1 | 0% | 0% | 0% | 0% | 0% | 0% | 0% | 0% | 0% | 0% | 0% | 0% | 3.3% | inactive | inactive | inactive | inactive | inactive | inactive | 0%
CCCCCCCCSc1nnc(Cn2nnn(-c3ccc(Cl)cc3)c2=O)o1 | 0% | 0% | 0% | 0% | 0% | 0% | 0% | 0% | 0% | 0% | 0% | 0% | 3.3% | inactive | inactive | inactive | inactive | inactive | inactive | 2.9%
CCOC(=O)C(C)n1nnn(-c2ccc(Cl)cc2)c1=O (stereo not given) | 70% | 80% | 0% | 0% | 40% | 95% | 0% | 0% | 50% | 70% | 0% | 0% | 0% | inactive | inactive | inactive | inactive | inactive | inactive | 97.1%
CCOC(=O)C(C)Sc1nnc(Cn2nnn(-c3ccc(Cl)cc3)c2=O)o1 (stereo not given) | 0% | 0% | 0% | 0% | 0% | 0% | 60% | 80% | 0% | 0% | 0% | 0% | 8.3% | inactive | inactive | inactive | inactive | inactive | inactive | 0%
O=c1n(Cc2nnc(SCc3ccccc3)s2)nnn1-c1ccc(Cl)cc1 | 60% | 60% | 70% | 60% | 70% | 60% | 50% | 60% | 40% | 60% | 60% | 60% | 5.7% | inactive | inactive | inactive | inactive | inactive | inactive | 2.9%
CCCCSc1nnc(Cn2nnn(-c3ccc(Cl)cc3)c2=O)s1 | 40% | 40% | 30% | 70% | 40% | 50% | 40% | 50% | 0% | 30% | 0% | 0% | 0% | inactive | inactive | inactive | inactive | inactive | inactive | 5.7%
O=c1n(Cc2nnc(SCc3cccc(Cl)c3)s2)nnn1-c1ccc(Cl)cc1 | 70% | 60% | 0% | 0% | 50% | 40% | 0% | 0% | 30% | 50% | 40% | 0% | 2.9% | inactive | inactive | inactive | inactive | inactive | inactive | 5.7%
O=c1n(Cc2cccc(Cl)c2)nnn1-c1ccc(Cl)cc1 | 0% | 0% | 0% | 0% | 0% | 0% | 0% | 0% | 0% | 0% | 0% | 0% | 0% | inactive | inactive | inactive | inactive | inactive | inactive | 0%
CCCSc1nnc(Cn2nnn(-c3ccc(Cl)cc3)c2=O)s1 | 70% | 70% | 80% | 80% | 0% | 80% | 60% | 70% | 70% | 70% | 70% | 50% | 0% | inactive | inactive | inactive | inactive | inactive | inactive | 0%
CO/C=C\C(C(=O)OC)c1ccccc1CSc1nnc(Cn2nnn(-c3ccc(Cl)cc3)c2=O)s1 (stereo not given) | 40% | 0% | 0% | 30% | 0% | 60% | 30% | 30% | 30% | 60% | 30% | 30% | 2.9% | inactive | inactive | inactive | inactive | inactive | inactive | 0%
O=c1n(Cc2nnc(SCc3ccccc3F)s2)nnn1-c1ccc(Cl)cc1 | 80% | 80% | 70% | 60% | 70% | 70% | 70% | 80% | 60% | 80% | 70% | 70% | 18.6% | inactive | inactive | inactive | inactive | inactive | inactive | 0%
